Most compounds without a hit are left out; they make up all but 1.3% or so of the library.
PERK inhibitor = inhibitors of human PERK kinase. CHO PERK-DD fusion, SEAP luminescence translation reporter. inhibition, % at 5.6 µM. hit rate 0.17% among 220,000;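 active means inhibition above the mean inhibition of all tested compounds plus 3 SD, set separately per screening campaign, cut at about 2.9% in these data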;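 further: PERK kinase domain activated by AP20187 dimerizer at 100 nM; 0% = DMSO with dimerizer and 100% = rapamycin at 8.4 µM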
MDM2 E3 inh = blocks human Mdm2 ubiquitin ligase activity; Q00987; cell-based MDM2 ubiquitination luciferase reporter, 2 h; 0 = plate control, 100 = twice control, blank-subtracted; signal enhancement, % at 5 µM; hit rate 0.11% among 210,000;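 active means signal enhancement of 30% or more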;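 further: luminescence tracks abundance of the self-degrading MDM2-luciferase fusion protein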
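Assay system: mammalian cells stably expressing self-ubiquitinating, self-degrading MDM2 E3–luciferase fusion. Quantity: 2000 cells in each well. Medium: DMEM culture medium. Compound dosing: single-point 5 µM. Timing: cell settling 4 h, compound treatment 2 h, both 37 °C. Technique: luciferase luminescence. Read-out basis: percent signal gain over controls, blank-subtracted. Benchmarks: plate controls and plate blanks.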
Hck Nef HTS = blocks Nef-activated human Hck kinase | P08631 | Recombinant Hck-YEEI plus Nef, Z-Lyte FRET kinase assay | inhibition, % at 20 µM | hit rate 0.68% among 220,000;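 active means Hck-Nef kinase inhibition above about 50%, limit read from the data; inactive means inhibition below that limit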;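 further: 0% = DMSO with Hck plus Nef and 100% = Hck alone without Nef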
PKD1 kinase inh = inhibitors of human PKD1 kinase. PKD1 kinase fluorescence polarization assay. inhibition, % (no concentration beside the values). hit rate 0.056% among 200,000; in the data active means inhibition above about 50%
Target sequence (Q15139 whole entry, looked up): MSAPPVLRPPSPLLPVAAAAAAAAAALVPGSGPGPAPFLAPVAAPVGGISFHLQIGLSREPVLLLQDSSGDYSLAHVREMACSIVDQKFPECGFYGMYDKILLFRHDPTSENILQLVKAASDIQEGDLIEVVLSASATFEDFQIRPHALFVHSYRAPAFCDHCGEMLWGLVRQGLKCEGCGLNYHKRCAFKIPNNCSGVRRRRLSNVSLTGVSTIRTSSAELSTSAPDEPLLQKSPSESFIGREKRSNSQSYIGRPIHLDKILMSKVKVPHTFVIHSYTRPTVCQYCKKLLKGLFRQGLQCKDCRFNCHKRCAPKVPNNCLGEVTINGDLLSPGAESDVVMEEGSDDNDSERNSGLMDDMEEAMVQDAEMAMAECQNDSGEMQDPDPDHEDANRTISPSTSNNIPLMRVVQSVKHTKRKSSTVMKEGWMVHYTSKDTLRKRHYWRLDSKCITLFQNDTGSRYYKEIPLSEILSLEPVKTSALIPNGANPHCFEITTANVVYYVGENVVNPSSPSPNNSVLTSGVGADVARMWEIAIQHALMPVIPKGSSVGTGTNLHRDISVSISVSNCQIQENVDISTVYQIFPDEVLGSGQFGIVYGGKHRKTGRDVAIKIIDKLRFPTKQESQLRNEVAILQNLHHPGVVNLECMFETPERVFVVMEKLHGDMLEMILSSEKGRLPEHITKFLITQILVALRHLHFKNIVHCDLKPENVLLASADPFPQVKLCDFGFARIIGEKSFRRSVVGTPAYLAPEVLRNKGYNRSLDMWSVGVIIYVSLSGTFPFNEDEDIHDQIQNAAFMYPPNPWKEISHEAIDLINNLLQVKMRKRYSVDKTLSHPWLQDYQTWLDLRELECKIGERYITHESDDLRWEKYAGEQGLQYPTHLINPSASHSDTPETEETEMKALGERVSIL
H9c2 TAG inh = reduces triacylglycerol accumulation in H9c2 cells. AID 651582. Nile Red lipid (TAG) fluorescence; cells loaded with 200 µM oleic acid. inhibition, % at 12.5 µM. hit rate 0.66% among 230,000;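 active means pattern-corrected inhibition of lipid staining of at least 50% with the nuclear-stain viability signal not falling by more than 50%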;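 further: 0% = DMSO wells and 100% = triacsin C control wells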
Rad51 HR inh = Rad51 (human) homologous recombination inhibition | hit rate 0.085% among 200,000 | inhibition, % at 10 µM | hRad51 DNA strand exchange, fluorescence dequenching;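 active means inhibition above 40% at the single screening dose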;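 further: 0% = DMSO control wells and 100% = blanks with heterologous ssDNA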
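Material: Human Rad51 nucleoprotein filaments preassembled on unlabelled ssDNA | Also added: Labelled 47-mer dsDNA for strand exchange | Dosing: Single dose, 10 µM final compound | Schedule: 30-min compound preincubation and 15-min exchange, both room temperature | Technique: Fluorescence dequenching at 485/520 nm | Measure: Percent inhibition relative to plate controls and blanks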
* marks the source's active call; other numbers are inactive results; / = no result given.

SMILES	PERK inhibitor	MDM2 E3 inh	Hck Nef HTS	PKD1 kinase inh	H9c2 TAG inh	Rad51 HR inh
CC(C)C(=O)NC(c1ccco1)c1ccc2cccnc2c1O (stereo unspecified)	-0.6	-0.2	2.2	-20.8	71.6*	3.6
COc1ccc(OC)c(CNn2c(-c3ccccc3F)nc3ccccc3c2=O)c1	-0.7	42.6*	18.1	3.3	0.0	7.7
COc1cc2c(cc1OC)CN(C(=O)c1ccco1)CC2	-0.1	35.2*	10.7	-1.8	-6.9	-10.0
COC(=O)Cc1n[nH]c(=O)c2ccccc12	3.5*	-18.9	-16.7	-3.1	/	-4.7
CCC(=O)/C=C1/Sc2ccccc2N1CC	0.5	-11.2	5.9	2.2	-9.2	4.8
Cc1cc(-c2nnc3n2N=C(c2ccc(-c4ccccc4)cc2)CS3)n[nH]1	-1.4	-16.4	1.4	4.5	29.6	0.3
Cc1nnc(NC(=O)CCC(=O)N2CCN(CCOc3cccc4ccccc34)CC2)s1	-0.3	-0.5	18.4	/	6.2	/
O=C(O)C1C2C=CC(C2)C1C(=O)NCCCN1CCOCC1 (stereo unspecified)	3.0*	5.9	0.1	-9.4	/	-4.7
C#CCNC(=O)C1=C[C@@H](c2cn(C(C)=O)c3ccccc23)C[C@@H](OCc2ccc(CO)cc2)O1	-0.1	/	10.9	-4.9	-28.5	-2.1
CN1/C(=C\C(=O)CSc2nnc(NCc3ccccc3)s2)C(C)(C)c2ccccc21	-1.6	-5.5	-1.3	10.5	/	/
C=CCOC(=O)c1cc(-c2ccc(/C=C3\C(=O)NC(=O)C(C#N)=C3C)o2)ccc1Cl	0.7	-4.0	90.9*	3.6	11.3	/
Cc1ccc(/C=C/c2ccc(=O)n(Cc3ccc(Cl)cc3Cl)n2)cc1	3.0*	-1.3	7.0	9.0	/	/
COc1cc(NC(=O)CCc2c(C)noc2C)c(C(=O)O)cc1OC	/	/	/	/	0.9	/
C=CCN=C(C)C1=C(O)CCC1=O	2.9*	-3.2	0.4	3.2	7.0	-6.4
Cc1nc(C(F)(F)F)ccc1C(=O)N1CCC1(C)C(=O)NCc1ccc(Cl)cc1 (stereo unspecified)	/	/	/	/	-1.1	/
C=CCN=C(CC)C1=C(O)CCCC1=O	0.9	-2.3	1.3	-5.6	/	-7.2
Cc1cc(C)c(NC(N)=S)c(C)c1	0.7	-3.5	-2.2	/	-2.4	-11.1
CC(=O)Nc1ccc(NC(=O)c2cccc(-c3cc4ccccc4oc3=O)c2)cc1	0.6	-8.6	13.8	-3.2	19.5	6.4
O=C(c1cn(-c2ccccc2)nc1-c1cccs1)N1CCOCC1	-0.4	32.7*	1.1	-10.7	-9.0	-8.2
Cc1c(Cl)ccc2c(C(=O)NCCN3CCCCC3)cc(-c3ccccn3)nc12	0.0	-21.5	-19.5	-6.2	42.5	30.8
C[C@H](CO)N1C[C@H](C)[C@H](CN(C)C(=O)Cc2ccccc2)OCc2cnnn2CCCC1=O	/	/	/	/	0.9	/
Cc1cc(C)c2c(n1)nn1c(NCCOCCO)cc(C)nc21	0.5	8.0	50.8*	-6.3	-1.7	-2.7
Cc1nc2ccc(S(=O)(=O)Nc3ccc(-c4nc5cccnc5s4)cc3)cc2s1	0.0	/	55.6*	-10.2	3.1	/
CCOc1ccc2nc(NC(=O)c3ccccn3)sc2c1	1.5	/	20.6	/	50.9*	-3.6
COCCn1c(N)c(C(=O)NCC2CCCO2)c2nc3ccccc3nc21 (stereo unspecified)	-0.9	-25.3	40.4	-3.2	37.4	-1.2
SMILES	PERK inhibitor	MDM2 E3 inh	Hck Nef HTS	PKD1 kinase inh	H9c2 TAG inh	Rad51 HR inh
COC(=O)C1=CN(CCCN2CCCC2=O)C=C(C(=O)OC)C1c1ccccc1C(F)(F)F	-0.4	-20.8	85.5*	-13.4	13.0	-6.5
COc1ccc(CC(=O)Nc2cc(S(=O)(=O)Nc3ccc(OC)cc3)ccc2OC)cc1	/	/	/	/	-3.0	/
Oc1ccccc1-c1cc(C(F)(F)C(F)F)nc(-c2ccccc2)n1	3.0*	-14.7	1.9	-12.9	/	7.9
Cc1ccc(-c2nn(-c3cccc(F)c3)cc2CNCc2cccnc2)o1	0.2	-7.7	-1.3	-8.5	-15.5	5.1
CCOC(=O)C1CCN(C(=O)c2ccco2)CC1	0.8	1.6	3.4	-8.8	-10.3	76.5*
S=c1[nH]nc(-c2cccnc2)n1/N=C/c1ccccc1	1.5	-7.1	5.5	/	5.0	7.1
CC1=NOC(=O)/C1=C\c1ccc(-c2cccc(Cl)c2)o1	-0.8	-19.1	7.1	1.0	6.7	1.4
COc1ccc(C)cc1NC(=O)NNC(=O)C1CCC(C(C)(C)C)CC1 (stereo unspecified)	1.8	-31.8	-11.2	-3.7	-18.6	/
Cc1nc(-c2ccccc2)sc1-c1nc(-c2cccs2)ncc1S(=O)(=O)c1ccccc1	1.7	-2.7	5.3	3.5	/	1.1
